Source: PubChem
FID counter = displaces DNA intercalator in HCV helicase counter-screen; DNA fluorescent intercalator displacement, fluorescence; inhibition, % at 7.9 µM; 290,000 compounds, 0.17% hits; in the data active means inhibition above about 37%;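 further: higher means more ethidium bromide displaced from hairpin DNA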
Rad51 HR inh = Rad51 (human) homologous recombination inhibition. inhibition, % at 10 µM. hRad51 DNA strand exchange, fluorescence dequenching. AID 1385. Q06609. 200,000 compounds, 0.085% hits;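 active means inhibition above 40% at the single screening dose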
Target sequence (Q06609 whole entry, looked up): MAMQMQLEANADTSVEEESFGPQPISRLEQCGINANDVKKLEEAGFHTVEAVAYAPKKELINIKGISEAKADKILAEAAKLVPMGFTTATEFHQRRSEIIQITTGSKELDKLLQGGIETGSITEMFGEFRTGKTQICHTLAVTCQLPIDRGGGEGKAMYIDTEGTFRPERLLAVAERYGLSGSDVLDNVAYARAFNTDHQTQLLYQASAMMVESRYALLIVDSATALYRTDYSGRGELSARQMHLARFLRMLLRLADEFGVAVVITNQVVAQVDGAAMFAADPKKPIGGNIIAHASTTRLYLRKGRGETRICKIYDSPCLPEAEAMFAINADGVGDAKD
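System: hRad51 filaments on single-stranded DNA; reagent: Fluorescein- and BHQ1-tagged 47-mer duplex; compound dosing: one concentration, 10 µM final; timing: filaments 15 min 37 °C, then compound 30 min; measured by: fluorescein emission 520 nm, excitation 485 nm; benchmarks: per-plate controls and blanks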
RBBP9 inhibitor = blocks human serine hydrolase RBBP9; O75884; recombinant RBBP9, FP-Rh probe fluorescence polarization; inhibition, % at 7.94 µM; 220,000 compounds, 0.2% hits; AID 1515;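 active means inhibition above the campaign mean of all tested compounds plus 3 SD, cut at about 14% in these data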
Target sequence (O75884 whole entry, looked up): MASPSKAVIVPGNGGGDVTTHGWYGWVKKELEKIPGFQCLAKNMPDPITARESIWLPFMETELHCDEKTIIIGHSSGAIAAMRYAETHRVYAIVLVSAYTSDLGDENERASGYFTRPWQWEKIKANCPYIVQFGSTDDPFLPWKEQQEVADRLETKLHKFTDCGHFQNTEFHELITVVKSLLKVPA
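system = RBBP9 protein | input = RBBP9 at 2.5 µM in dispensed solution, before mixing | measured by = fluorescence polarization (mP), excitation 525 nm, emission 598 nm | incubation = enzyme-compound preincubation 30 min, then probe labeling 45 min, 25 °C | buffer or medium = Tris-NaCl-Pluronic buffer, pH 8.0 | compound = single dose 7.94 µM | also added = FP-Rh probe, 375 nM dispensing solution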
Wee1 stabilizer = human Wee1 degradation inhibition, primary screen. HeLa Luc-Wee1K328M stability, luciferase luminescence; 100% = proteasome inhibitor MG132 effect. P30291. 220,000 compounds, 1.2% hits. AID 1321. reporter increase, % at 5 µM;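 active means activation above the mean of all tested compounds plus 3 SD, set per screening run, cut at about 8.8% in these data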;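 further: cells exposed to compound for 20 h before luminescence read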
A number is an active result; – = inactive; · = no result given. Compounds with a hit are over-represented: about 1.2% of the library has one in this group of screens.

SMILES	FID counter	Rad51 HR inh	RBBP9 inhibitor	Wee1 stabilizer
Cc1ccc(S(=O)(=O)C2C(=O)N(C)C3(C)CC2c2ccccc2O3)cc1 (configuration not stated)	–	–	–	–
COc1ccc(CN2C(=NC(=O)C3CCCO3)SC3CS(=O)(=O)CC32)cc1 (configuration not stated)	–	·	·	·
CCCCn1c(=O)c(CCC(=O)OCC(=O)NC(=O)NCCC(C)C)nc2ccccc21	–	–	–	–
Cc1nn(-c2ccccc2)c(Cl)c1/C=C1\SC(=S)N(C)C1=O	–	·	–	15
CCCCOC(=O)CCc1c(C)[nH]c(=O)c(C#N)c1C	–	·	–	–
Cn1nnnc1SCc1ccc(Cl)cc1	–	–	–	13
Cc1ccc(-c2[nH]ncc2/C=N/n2c(COc3ccccc3)nc3ccccc3c2=O)cc1	–	–	–	–
CCOn1c(SCC)nc2ccccc2c1=O	–	–	–	–
O=C(CCc1nnc2ccc(N3CCC4(CC3)OCCO4)nn12)Nc1ccc(F)cc1	–	·	·	·
CCOc1ccc(NC(=O)Nc2ccc3nccnc3c2)cc1	–	–	–	9.4
CCOc1ccc(C(=O)Nc2nc3ccccc3[nH]2)cc1OCC	–	–	–	9.3
CC(=O)c1c(C(C)=O)c(C)n(NC(=O)c2ccccc2Cl)c1C	–	–	–	9.2
O=C(NC1CC2CCCC(C1)N2C(=O)Nc1ccccc1Cl)C1CC1 (configuration not stated)	–	·	·	·
Nc1c(C(=O)N/N=C/c2cccnc2)cnn1-c1ccccc1	–	–	–	9.6
CCCC(=O)O[C@]1(C(=O)CCl)[C@@H](C)C[C@H]2[C@@H]3CCC4=CC(=O)C=C[C@]4(C)[C@@]3(F)C(=O)C[C@@]21C	–	–	–	–
CCOc1cccc(CN2CCCC(C(=O)Nc3cccc(-n4cccn4)c3)C2)c1 (configuration not stated)	–	·	·	·
Cc1cc2ncc(-c3ccccc3)nc2cc1C	–	·	·	·
CSc1sc(-c2ccnc(=S)[nH]2)c(-c2ccccc2)c1C#N	–	–	–	9.8
CCN(CC)CCn1c(=N)n(CC(O)COc2ccccc2)c2ccccc21 (configuration not stated)	37	–	–	–
CC(C)(C)NC(=O)C(Cc1ccccc1)NS(=O)(=O)c1ccc2c(c1)CCC(=O)N2 (configuration not stated)	–	–	–	–
O=S(=O)(/C=C/c1ccccc1)Nc1ccc(N2CCOCC2)cc1	–	–	–	10
COc1cccc(CNCCc2c[nH]c3ccccc23)c1OCc1ccccc1	52	–	–	–
COCCNc1ccc(S(=O)(=O)N2CCCC2)cn1	–	–	–	–
Cc1ccc2nc(-c3ccsc3)c(NC3CCCC3)n2c1	–	–	–	10
O=C(NCc1ccc2c(c1)OCO2)c1ccc2c(c1)OCCO2	–	–	–	–
SMILES	FID counter	Rad51 HR inh	RBBP9 inhibitor	Wee1 stabilizer
COc1ccc(/C=C/c2cc(C(F)(F)F)on2)cc1	–	–	–	–
O=C(CN1C(=O)c2ccccc2C1=O)Nc1ccc(Cl)cn1	–	–	–	10
CN(C)C(=O)N1CCN(C(=O)N2CCOCC2)CC1	–	–	–	–
CCc1c(C)nc(N2CCN(c3ccccc3F)CC2)[nH]c1=O	–	·	·	·
CC(C)NC(=O)c1cc2c(s1)CCCC2	–	–	–	8.9
CCOc1ccc(CN2CCC(n3nccc3NC(=O)CCCc3ccccc3)CC2)cc1	38	·	·	·
CNc1ncc(C(=O)c2ccc(Cl)cc2)s1	–	–	–	9.6
COc1ccc(OC)c(NS(=O)(=O)c2ccc(Cl)s2)c1	–	–	–	–
O=C(Nc1ccccc1)C1Cc2ccccc2CN1C(=O)c1ccco1 (configuration not stated)	–	–	–	–
CN1CCN(C(=S)c2cn(Cc3cccc(F)c3)c3ccccc23)CC1	–	–	–	–
Cc1cccc(Cc2cnc(N3C(=N)SC(C)C3=O)s2)c1 (configuration not stated)	–	–	–	9.6
CC(C)(C)c1ccc(C(=O)NCCNC(=O)c2ccco2)cc1	–	·	·	·
COc1ccccc1N(CC(=O)NCCSCc1ccccc1Cl)S(C)(=O)=O	–	·	·	·
COc1ccc(-c2cc(-c3ccccc3)n[nH]2)c(O)c1	–	–	–	10
CSc1ncccc1C(=O)Nc1nc2ccc(S(C)(=O)=O)cc2s1	–	–	–	8.9
O=C(NCC(=O)N(c1ccc(F)cc1)C(C(=O)NC1CCCC1)c1cccnc1)c1ccco1 (configuration not stated)	–	·	·	·
C=CCc1c(N(CC)CC)nc(C)[nH]c1=O	–	–	–	9.3
COc1ccc(-c2cn3cccnc3n2)cc1NC(=O)c1cc(OC)c(OC)c(OC)c1	–	–	–	9.7
O=C(COc1ccc(Cl)cc1Cl)OCn1nnc2ccccc2c1=O	–	–	–	–
CC(C)CN(CCOc1cccc(N2C(=O)C3=C(CCCC3)C2=O)c1)CC(C)C	–	–	–	9.0
CC(=O)NC1CCC(C(=O)O)(c2ccccc2)C1 (configuration not stated)	–	–	–	9.3
Cc1ccc2nc(/C(C#N)=C\c3ccc(N4CCOCC4)o3)[nH]c2c1	–	–	–	9.4
COC(=O)c1c(N2C(=O)[C@H]3[C@@H](C2=O)[C@]2(C(=O)Nc4c2ccc(C)c4C)N2CCC[C@@H]32)sc(C)c1C	–	41	–	–
COc1ccccc1CCN=C(N)NS(=O)(=O)c1ccccc1F	–	·	·	·
O=C(Oc1nsnc1N1CCCCC1)N1CCOCC1	–	–	–	8.9
SMILES	FID counter	Rad51 HR inh	RBBP9 inhibitor	Wee1 stabilizer
C#CCOCCOCCOCCNc1nc(N2CCN(C(=O)[C@H](CCC(=O)O)n3cc(C(N)Cc4ccc(O)cc4)nn3)CC2)nc(N2CCN(C(=O)[C@H](CCC(=O)O)n3cc(C(N)CC(C)C)nn3)CC2)n1 (some centres not stated)	–	–	–	–
CCOC(=O)c1nnn(-c2ccc([N+](=O)[O-])cc2)c1C	–	–	–	8.8
COC(=O)C1=C(C)N(CCCC(=O)O)C(=O)NC1c1ccc(C#N)cc1 (configuration not stated)	·	–	·	·
O=C(N/N=C/c1cccc(OC(=O)N2CCOCC2)c1)c1cccs1	–	·	–	9.1
COC(=O)c1ccccc1NC(=O)C(C)c1ccc([N+](=O)[O-])cc1 (configuration not stated)	–	42	–	–
O=C(C[n+]1ccccc1)Nc1ccc(Oc2ccccc2)cc1	37	–	–	–
CCOc1ccc(CNC(=O)CCC(=O)n2ncc3ccc(Cl)cc32)cc1	–	·	·	·
CCN(CC)CCCNC(=O)c1ccc(N2CCCCC2)c(NS(=O)(=O)c2ccc(C)cc2)c1	51	–	–	–
CN1CCN(C(=S)c2cn(Cc3ccc(F)cc3)c3ccccc23)CC1	–	–	–	9.2
COc1cccc(C(=O)/C=C2\Sc3ccccc3N2C)c1	–	–	–	–
CN1C(=C2C(=O)OC(C)(C)OC2=O)Sc2ccccc21	–	–	–	8.8
COC(=O)c1c(N2C(=O)[C@H]3[C@@H](C2=O)[C@]2(C(=O)Nc4c(C)cc(C)cc42)N2CCC[C@@H]32)sc(C)c1C	–	–	–	–
O=C(NC(Cc1ccccc1)C(=O)O)/C(=C/c1cccc([N+](=O)[O-])c1)NC(=O)c1cccc(Br)c1 (configuration not stated)	–	·	·	·
Cn1c(=O)c2c(nc(N3CCN(c4ccc([N+](=O)[O-])cc4)CC3)n2C)n(C)c1=O	–	–	–	–
